Reference: ChEMBL document CHEMBL1155530, “Identification of aryl 2-aminoimidazoles as biofilm inhibitors in Gram-negative bacteria” (Bioorg Med Chem Lett, 2010)
Activity calls are given as the source filed them. The calls are words filed in the database; no cut-off is given here.

Assays:
Escherichia coli [1] = assay: Inhibition of Escherichia coli biofilm formation after 24 hrs by crystal violet reporter assay; type: functional, organism-based
Procedure, shortened: (§1)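 Biofilm formation measured by crystal violet reporter assay. Each compound was first screened at 100 µM. Compounds giving >95% inhibition then went to dose-response studies to derive IC50. Values are means of three or more experiments.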

Pseudomonas aeruginosa [2] = assay: Dispersion of Pseudomonas aeruginosa PA14 established biofilm at 100 uM after 24 hrs by crystal violet reporter assay; type: functional, organism-based
Escherichia coli [3] = assay: Inhibition of Escherichia coli biofilm formation at 100 uM after 24 hrs by crystal violet reporter assay; type: functional; procedure, shortened: as §1
Pseudomonas aeruginosa [4] = assay: Inhibition of Pseudomonas aeruginosa PA14 biofilm formation at 100 uM after 24 hrs by crystal violet reporter assay; type: functional; settings: PA14, 24 h; procedure, shortened: as §1
Acinetobacter baumannii [5] = assay: Inhibition of Acinetobacter baumannii biofilm formation at 100 uM after 24 hrs by crystal violet reporter assay; type: functional; procedure, shortened: as §1
Pseudomonas aeruginosa [6] = assay: Inhibition of Pseudomonas aeruginosa PA14 biofilm formation after 24 hrs by crystal violet reporter assay; type: functional, organism-based; settings: PA14, 24 h; procedure, shortened: as §1
Escherichia coli [7] = assay: Dispersion of Escherichia coli established biofilm at 50 uM after 24 hrs by crystal violet reporter assay; type: functional
Escherichia coli [8] = assay: Toxicity in Escherichia coli assessed as inhibition of planktonic growth at IC50 concentration measured up to 24 hrs; type: organism-based; settings: in vivo
Acinetobacter baumannii [9] = assay: Inhibition of Acinetobacter baumannii biofilm formation after 24 hrs by crystal violet reporter assay; type: functional, organism-based; procedure, shortened: as §1
Acinetobacter baumannii [10] = assay: Dispersion of Acinetobacter baumannii established biofilm at 100 uM after 24 hrs by crystal violet reporter assay; type: functional

Row | Structure (SMILES) | IC50 (Escherichia coli [1]) [µM] | Activity (Pseudomonas aeruginosa [2]) | further results
1 | Nc1ncc(-c2cccc(NC(=O)c3cc(F)cc(F)c3)c2)[nH]1 | – | inactive | inhibition at 100 µM (Escherichia coli [3]): 64%; inhibition at 100 µM (Pseudomonas aeruginosa [4]): < 5%
2 | Nc1ncc(-c2ccc(-n3cc(-c4cc(F)cc(F)c4)nn3)cc2)[nH]1 | – | – | inhibition at 100 µM (Acinetobacter baumannii [5]): 21%; inhibition at 100 µM (Escherichia coli [3]): 35%; inhibition at 100 µM (Pseudomonas aeruginosa [4]): < 5%
3 | CCCCCCC(=O)Nc1cccc(-c2cnc(N)[nH]2)c1 | – | inactive | IC50 (Pseudomonas aeruginosa [6]): 39.4 µM
4 | CCCCCCC(=O)Nc1ccc(-c2cnc(N)[nH]2)cc1 | – | inactive | IC50 (Pseudomonas aeruginosa [6]): 16.8 µM
5 | Nc1ncc(-c2ccccc2NC(=O)c2cc(F)cc(F)c2)[nH]1 | – | inactive | inhibition at 100 µM (Escherichia coli [3]): < 5%; inhibition at 100 µM (Pseudomonas aeruginosa [4]): < 5%
6 | Nc1ncc(-c2cccc(NC(=O)C34CC5CC(CC(C5)C3)C4)c2)[nH]1 | 43.4 | inactive | –
7 | Cl.Nc1ncc(-c2ccc(NC(=O)/C=C/c3ccccc3)cc2)[nH]1 | 16.3 | inactive | Activity (Escherichia coli [7]): 67%
8 | CCCCCCCCCC(=O)Nc1ccccc1-c1cnc(N)[nH]1.Cl | – | inactive | IC50 (Acinetobacter baumannii [9]): 43 µM; Activity (Acinetobacter baumannii [10]): 40%

More lines, main results first:

Row | IC50 (Escherichia coli [1]) [µM] | Structure (SMILES) | Activity (Pseudomonas aeruginosa [2]) | further results
9 | 16.5 | CCCCCc1ccc(C(=O)Nc2cccc(-c3cnc(N)[nH]3)c2)cc1 | inactive | –
10 | 47 | Nc1ncc(-c2cccc(NC(=O)CCC3CCCC3)c2)[nH]1 | inactive | –
11 | 5.2 | Cl.Nc1ncc(-c2ccc(NC(=O)c3cc(F)cc(F)c3)cc2)[nH]1 | inactive | Activity (Escherichia coli [7]): 51%; IC50 (Pseudomonas aeruginosa [6]): 27.6 µM; Activity (Escherichia coli [8]): Non-toxic
12 | 39.4 | CCCCCc1ccc(C(=O)Nc2ccc(-c3cnc(N)[nH]3)cc2)cc1 | inactive | –
